The structures appear in SMILES notation. Calls of active or inactive are those of the source. No cut-off for these calls is given here. Bounds are passed on as bounds.

These results are taken from ChEMBL document CHEMBL1909591, “Design, synthesis, and SAR studies of novel polycyclic acids as potent and selective inhibitors of human 11β-hydroxysteroid dehydrogenase type 1 (11β-HSD-1)” (Bioorg Med Chem Lett, 2011).

Data set [1] addresses T1, Peroxisome proliferator-activated receptor delta (Homo sapiens) (UniProt Q03181).
T1 sequence (whole entry): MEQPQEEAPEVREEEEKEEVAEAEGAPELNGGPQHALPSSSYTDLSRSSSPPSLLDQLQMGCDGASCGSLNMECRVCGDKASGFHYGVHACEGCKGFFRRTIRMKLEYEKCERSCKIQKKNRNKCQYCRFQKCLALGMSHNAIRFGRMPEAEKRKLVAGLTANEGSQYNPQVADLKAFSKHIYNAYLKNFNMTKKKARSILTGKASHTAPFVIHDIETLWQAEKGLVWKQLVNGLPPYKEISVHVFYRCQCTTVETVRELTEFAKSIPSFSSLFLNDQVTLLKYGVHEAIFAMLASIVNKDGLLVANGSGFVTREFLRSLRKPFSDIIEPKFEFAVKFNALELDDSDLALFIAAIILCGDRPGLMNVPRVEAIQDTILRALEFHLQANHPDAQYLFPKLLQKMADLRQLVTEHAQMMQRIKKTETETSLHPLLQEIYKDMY
As to the kind of experiment: Activation of PPARdelta up to 30 uM.

The nature of data set [2]: Metabolic stability in human liver microsomes assessed as compound remaining after 10 mins. It counts as ADME, Microsome. To be noted: liver microsomes, read-out: Stability. For orientation: Liver microsomes are a subcellular fraction often used to study metabolism.
Data set [3] is described as follows: Cmax in mouse at 30 umol/kg. It counts as ADME, organism-based. More on the design: dose 30 umol/kg. To be noted: in vivo. In outline: (§1)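 Oral dosing in mice, with the compound in water containing 0.5% methocel and 0.1% Tween 80. Plasma concentrations were measured at 1, 4 and 8 h after dosing.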
In data set [4] the target is T2, Peroxisome proliferator-activated receptor alpha (Homo sapiens) (UniProt Q07869).
T2 sequence (whole entry): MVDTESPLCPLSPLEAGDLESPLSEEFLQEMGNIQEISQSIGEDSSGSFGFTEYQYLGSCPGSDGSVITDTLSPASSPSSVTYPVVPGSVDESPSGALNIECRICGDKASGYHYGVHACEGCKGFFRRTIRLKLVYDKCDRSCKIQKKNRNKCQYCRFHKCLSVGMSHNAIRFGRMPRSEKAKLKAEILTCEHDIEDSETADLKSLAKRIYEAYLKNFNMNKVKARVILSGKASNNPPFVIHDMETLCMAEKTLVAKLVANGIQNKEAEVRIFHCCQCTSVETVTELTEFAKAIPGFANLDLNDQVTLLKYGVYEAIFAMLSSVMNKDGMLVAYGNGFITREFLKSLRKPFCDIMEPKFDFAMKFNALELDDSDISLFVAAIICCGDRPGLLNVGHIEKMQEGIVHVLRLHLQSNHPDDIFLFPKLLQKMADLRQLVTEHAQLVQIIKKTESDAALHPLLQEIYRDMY
Kind of data set: Activation of PPARalpha up to 30 uM.

A short description of data set [5]: Metabolic stability in mouse liver microsomes assessed as compound remaining after 10 mins. It counts as ADME, Microsome. Particulars: liver microsomes, read-out: Stability.
Data set [6] deals with T3, Peroxisome proliferator-activated receptor gamma (Homo sapiens) (UniProt P37231).
T3 sequence (whole entry): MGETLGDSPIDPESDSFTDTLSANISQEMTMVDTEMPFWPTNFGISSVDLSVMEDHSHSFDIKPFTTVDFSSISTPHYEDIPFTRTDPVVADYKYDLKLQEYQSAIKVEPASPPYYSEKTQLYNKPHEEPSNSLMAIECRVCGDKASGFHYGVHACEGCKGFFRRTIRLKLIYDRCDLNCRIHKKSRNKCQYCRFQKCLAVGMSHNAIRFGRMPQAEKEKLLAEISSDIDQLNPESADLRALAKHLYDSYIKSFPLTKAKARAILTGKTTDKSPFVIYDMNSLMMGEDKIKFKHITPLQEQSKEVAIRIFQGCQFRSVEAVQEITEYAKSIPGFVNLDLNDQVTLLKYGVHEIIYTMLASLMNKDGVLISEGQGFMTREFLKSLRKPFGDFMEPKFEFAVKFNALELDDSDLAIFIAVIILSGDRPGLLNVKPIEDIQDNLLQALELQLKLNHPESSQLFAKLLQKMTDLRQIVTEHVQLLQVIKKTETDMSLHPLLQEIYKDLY
As to the kind of experiment: Activation of PPARgamma up to 30 uM.

A short description of data set [7]: AUC (0 to 8 hrs) in mouse at 30 umol/kg. It counts as ADME, organism-based. On the set-up: time < 8 hr, dose 30 umol/kg. To be noted: plasma. In outline:
as §1

Data set [8] has as its target Voltage-gated inwardly rectifying potassium channel KCNH2 (Homo sapiens, UniProt Q12809). As to the kind of experiment: Inhibition of human ERG.
In data set [9] the target is T4, Nuclear receptor subfamily 1 group I member 2 (Homo sapiens, UniProt O75469).
T4 sequence (O75469 whole entry): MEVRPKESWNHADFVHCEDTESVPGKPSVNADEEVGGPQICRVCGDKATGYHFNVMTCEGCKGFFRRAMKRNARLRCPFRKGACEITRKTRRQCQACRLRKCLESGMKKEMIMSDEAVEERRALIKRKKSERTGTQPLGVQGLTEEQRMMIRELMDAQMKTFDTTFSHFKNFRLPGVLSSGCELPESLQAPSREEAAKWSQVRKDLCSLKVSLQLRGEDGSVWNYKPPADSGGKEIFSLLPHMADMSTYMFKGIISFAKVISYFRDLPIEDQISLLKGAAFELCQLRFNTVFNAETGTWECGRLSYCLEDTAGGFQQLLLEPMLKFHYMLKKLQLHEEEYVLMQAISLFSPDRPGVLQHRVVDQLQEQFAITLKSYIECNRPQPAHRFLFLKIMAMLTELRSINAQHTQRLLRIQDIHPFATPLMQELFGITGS
Kind of data set: Transactivation of PXR.

The target in data set [10] is 11-beta-hydroxysteroid dehydrogenase type 2 (Homo sapiens) (UniProt P80365). Kind of data set: Inhibition of human 11beta-HSD-2.
The target of data set [11] is T5, 11-beta-hydroxysteroid dehydrogenase type 2 (Homo sapiens) (UniProt P80365).
T5 sequence (whole entry): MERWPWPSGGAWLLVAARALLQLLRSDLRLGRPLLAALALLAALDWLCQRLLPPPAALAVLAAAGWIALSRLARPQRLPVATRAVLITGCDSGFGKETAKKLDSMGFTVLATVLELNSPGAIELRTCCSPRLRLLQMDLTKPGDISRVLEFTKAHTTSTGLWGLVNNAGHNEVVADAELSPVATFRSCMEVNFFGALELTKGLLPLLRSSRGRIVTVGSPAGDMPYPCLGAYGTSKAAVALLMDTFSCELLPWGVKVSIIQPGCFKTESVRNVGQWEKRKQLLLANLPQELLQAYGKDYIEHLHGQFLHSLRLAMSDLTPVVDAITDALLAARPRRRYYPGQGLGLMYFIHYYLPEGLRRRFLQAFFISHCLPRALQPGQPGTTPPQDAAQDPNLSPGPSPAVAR
Kind of data set: Inhibition of human 11beta-HSD-2 at 10 uM.

The target in the next data set is Cytochrome P450 2C19 (Homo sapiens, UniProt P33261). As to the kind of experiment: Inhibition of CYP2C19. It counts as ADME.
Sequence of Cytochrome P450 2C19 (P33261 whole entry): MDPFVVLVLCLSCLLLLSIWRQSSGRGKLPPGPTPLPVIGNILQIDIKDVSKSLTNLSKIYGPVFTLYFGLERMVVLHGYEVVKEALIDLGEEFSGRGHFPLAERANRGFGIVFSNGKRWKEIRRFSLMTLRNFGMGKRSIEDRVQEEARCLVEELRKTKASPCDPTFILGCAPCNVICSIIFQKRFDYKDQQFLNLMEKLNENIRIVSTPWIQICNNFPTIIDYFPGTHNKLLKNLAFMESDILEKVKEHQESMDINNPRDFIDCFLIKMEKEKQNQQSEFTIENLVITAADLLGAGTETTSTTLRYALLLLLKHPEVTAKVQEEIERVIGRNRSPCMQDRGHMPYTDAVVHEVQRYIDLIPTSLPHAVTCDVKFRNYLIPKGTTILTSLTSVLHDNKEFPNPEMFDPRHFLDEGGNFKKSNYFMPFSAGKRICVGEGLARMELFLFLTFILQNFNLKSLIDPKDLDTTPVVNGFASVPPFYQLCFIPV
Another data set has as its target T6, Cytochrome P450 1A2 (Homo sapiens, UniProt P05177).
T6 sequence (P05177 whole entry): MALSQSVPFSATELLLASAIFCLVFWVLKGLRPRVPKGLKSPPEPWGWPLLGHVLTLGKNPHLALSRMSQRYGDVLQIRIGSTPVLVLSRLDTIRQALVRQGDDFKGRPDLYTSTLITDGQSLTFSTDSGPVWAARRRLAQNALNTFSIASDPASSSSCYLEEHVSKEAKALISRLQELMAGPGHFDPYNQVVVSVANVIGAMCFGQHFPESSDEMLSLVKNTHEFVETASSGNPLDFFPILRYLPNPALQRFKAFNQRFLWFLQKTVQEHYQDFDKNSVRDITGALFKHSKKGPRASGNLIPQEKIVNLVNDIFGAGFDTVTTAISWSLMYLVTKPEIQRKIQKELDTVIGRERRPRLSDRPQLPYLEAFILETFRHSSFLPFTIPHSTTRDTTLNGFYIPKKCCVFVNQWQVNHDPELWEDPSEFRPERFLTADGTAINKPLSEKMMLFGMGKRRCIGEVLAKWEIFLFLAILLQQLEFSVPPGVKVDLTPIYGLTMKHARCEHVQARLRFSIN
Kind of data set: Inhibition of CYP1A2. It counts as ADME.

The next data set has as its target Cytochrome P450 3A4 (Homo sapiens, UniProt P08684). Kind of data set: Inhibition of CYP3A4. It counts as ADME.
A further data set deals with Cytochrome P450 2D6 (Homo sapiens, UniProt P10635). As to the kind of experiment: Inhibition of CYP2D6. It counts as ADME.
Sequence of Cytochrome P450 2D6 (P10635 whole entry): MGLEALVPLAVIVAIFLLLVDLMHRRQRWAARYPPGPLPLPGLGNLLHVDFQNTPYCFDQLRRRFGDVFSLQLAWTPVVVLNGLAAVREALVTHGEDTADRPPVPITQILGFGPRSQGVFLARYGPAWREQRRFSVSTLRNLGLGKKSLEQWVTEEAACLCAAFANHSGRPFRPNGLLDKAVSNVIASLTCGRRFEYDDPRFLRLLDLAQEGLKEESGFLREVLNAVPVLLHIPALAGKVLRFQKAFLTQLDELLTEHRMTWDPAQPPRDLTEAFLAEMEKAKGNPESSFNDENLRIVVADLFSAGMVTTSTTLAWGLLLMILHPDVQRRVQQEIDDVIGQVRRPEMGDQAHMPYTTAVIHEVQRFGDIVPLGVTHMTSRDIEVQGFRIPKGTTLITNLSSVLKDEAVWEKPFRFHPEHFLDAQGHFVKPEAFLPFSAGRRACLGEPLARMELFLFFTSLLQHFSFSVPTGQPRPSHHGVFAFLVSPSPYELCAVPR
In another data set the target is Cytochrome P450 2C9 (Homo sapiens, UniProt P11712). As to the kind of experiment: Inhibition of CYP2C9. It counts as ADME.
Sequence of Cytochrome P450 2C9 (P11712 whole entry): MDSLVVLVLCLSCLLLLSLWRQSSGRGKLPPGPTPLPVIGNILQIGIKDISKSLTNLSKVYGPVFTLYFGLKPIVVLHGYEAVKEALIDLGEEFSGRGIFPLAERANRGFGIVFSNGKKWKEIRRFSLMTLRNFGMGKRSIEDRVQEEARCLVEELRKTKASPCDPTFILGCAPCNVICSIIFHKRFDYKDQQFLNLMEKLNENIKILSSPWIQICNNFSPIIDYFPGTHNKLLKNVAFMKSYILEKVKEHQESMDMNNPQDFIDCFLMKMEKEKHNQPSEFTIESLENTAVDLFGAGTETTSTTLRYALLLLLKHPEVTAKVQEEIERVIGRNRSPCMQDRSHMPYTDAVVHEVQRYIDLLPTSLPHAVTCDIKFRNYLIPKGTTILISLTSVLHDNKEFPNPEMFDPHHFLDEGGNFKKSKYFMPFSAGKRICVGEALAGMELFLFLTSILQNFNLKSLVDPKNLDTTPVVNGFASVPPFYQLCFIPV
Data set [12] concerns the target 11-beta-hydroxysteroid dehydrogenase 1 (Mus musculus, UniProt P50172). As to the kind of experiment: Inhibition of mouse 11beta-HSD-1.

Sequence of Cytochrome P450 3A4 (P08684 whole entry): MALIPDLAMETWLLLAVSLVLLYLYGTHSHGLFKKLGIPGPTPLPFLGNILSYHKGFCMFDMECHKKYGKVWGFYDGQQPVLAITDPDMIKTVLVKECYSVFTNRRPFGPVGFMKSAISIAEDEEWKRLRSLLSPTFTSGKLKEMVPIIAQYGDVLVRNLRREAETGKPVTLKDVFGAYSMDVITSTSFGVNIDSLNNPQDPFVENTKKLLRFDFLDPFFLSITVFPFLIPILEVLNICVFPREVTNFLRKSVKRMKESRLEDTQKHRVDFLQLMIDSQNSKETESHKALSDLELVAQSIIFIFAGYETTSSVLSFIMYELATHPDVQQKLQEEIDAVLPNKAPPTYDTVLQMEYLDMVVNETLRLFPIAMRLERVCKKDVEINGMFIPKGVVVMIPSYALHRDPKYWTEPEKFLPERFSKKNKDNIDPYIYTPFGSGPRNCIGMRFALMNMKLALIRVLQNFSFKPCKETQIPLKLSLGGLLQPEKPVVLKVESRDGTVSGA
Sequence of 11-beta-hydroxysteroid dehydrogenase 1 (P50172 whole entry): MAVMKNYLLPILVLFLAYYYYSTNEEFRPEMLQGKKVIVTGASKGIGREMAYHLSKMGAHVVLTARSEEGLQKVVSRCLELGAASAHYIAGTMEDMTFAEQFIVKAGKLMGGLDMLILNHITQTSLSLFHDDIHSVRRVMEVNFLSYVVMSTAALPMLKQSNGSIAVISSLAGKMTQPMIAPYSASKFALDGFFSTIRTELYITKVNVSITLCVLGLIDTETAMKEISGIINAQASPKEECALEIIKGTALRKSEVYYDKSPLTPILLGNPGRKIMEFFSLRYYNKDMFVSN
Sequence of Voltage-gated inwardly rectifying potassium channel KCNH2 (Q12809 whole entry): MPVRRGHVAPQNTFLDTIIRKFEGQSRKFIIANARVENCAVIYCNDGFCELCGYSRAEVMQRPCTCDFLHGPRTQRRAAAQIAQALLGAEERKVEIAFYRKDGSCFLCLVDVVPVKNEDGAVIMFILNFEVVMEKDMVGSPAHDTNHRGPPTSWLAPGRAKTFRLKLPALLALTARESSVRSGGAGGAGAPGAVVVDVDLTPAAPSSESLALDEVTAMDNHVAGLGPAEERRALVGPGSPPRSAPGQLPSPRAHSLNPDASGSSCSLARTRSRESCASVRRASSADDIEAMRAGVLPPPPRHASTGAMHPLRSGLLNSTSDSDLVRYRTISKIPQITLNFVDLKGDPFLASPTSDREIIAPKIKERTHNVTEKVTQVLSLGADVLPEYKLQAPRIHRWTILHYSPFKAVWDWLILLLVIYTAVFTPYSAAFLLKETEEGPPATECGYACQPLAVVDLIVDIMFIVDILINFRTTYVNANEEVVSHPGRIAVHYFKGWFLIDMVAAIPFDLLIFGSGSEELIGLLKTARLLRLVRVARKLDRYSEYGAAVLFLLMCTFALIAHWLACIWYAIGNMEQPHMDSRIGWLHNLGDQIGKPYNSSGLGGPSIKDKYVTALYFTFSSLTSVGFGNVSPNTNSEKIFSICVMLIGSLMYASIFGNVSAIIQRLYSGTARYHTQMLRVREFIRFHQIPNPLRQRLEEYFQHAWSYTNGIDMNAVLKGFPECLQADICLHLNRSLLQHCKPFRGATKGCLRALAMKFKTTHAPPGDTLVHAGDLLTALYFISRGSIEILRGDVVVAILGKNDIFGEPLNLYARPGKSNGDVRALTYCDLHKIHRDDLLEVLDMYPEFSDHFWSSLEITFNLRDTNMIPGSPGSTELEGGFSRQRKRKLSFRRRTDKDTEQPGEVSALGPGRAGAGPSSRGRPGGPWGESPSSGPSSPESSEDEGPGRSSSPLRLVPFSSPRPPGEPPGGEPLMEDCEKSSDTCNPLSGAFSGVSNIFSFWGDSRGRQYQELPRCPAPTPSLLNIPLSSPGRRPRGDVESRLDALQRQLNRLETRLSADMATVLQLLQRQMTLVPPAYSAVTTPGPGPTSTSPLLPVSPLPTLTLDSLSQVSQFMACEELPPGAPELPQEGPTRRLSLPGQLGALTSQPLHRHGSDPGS

Regarding `O=C(O)CC1(c2ccc(F)cc2)C2CC3CC(C2)CC1C3` (configuration not stated), the result in [1], in data set [4] and in [6] was inactive. In addition, the remaining at 10 min in data set [2] came out at 78%; in [5], 48%. Moreover, in data set [3], the Cmax came out at 480 nM. Further, in data set [7], the AUC(0-t) at 8 h turned out to be 2 µM·h. Further, the “inhibition (INH)” value (in data set [8]; against Cytochrome P450 2C19; at Cytochrome P450 1A2; against Cytochrome P450 3A4; at Cytochrome P450 2D6; at Cytochrome P450 2C9) was “Active” in each case. This compound displayed an EC50 in data set [9] of more than 50000 nM. The inhibition entry in data set [10] was “inactive”. Also, the inhibition in data set [11] was less than 50%. In [12], this compound registered an IC50 of 120 nM.

As usually defined, the Cmax is the peak of the concentration-time curve. Broadly, the AUC(0-t) is the area under the concentration-time curve up to a stated or last time point. For orientation: EC50 means the concentration at which the effect is half-maximal. What is called inhibition is the percentage by which the read-out fell short of the control. What is called IC50 is the midpoint of a concentration-inhibition curve. Read a high IC50 as weaker potency.
